Screening data as filed in PubChem BioAssay.
NR2E3 ag-1: human photoreceptor-specific nuclear receptor agonism | AID 602229 | CHO-S Gal4-NCOR/VP16-NR2E3 two-hybrid, luciferase | inhibition of corepressor binding, % at 3.98 µM | Q9Y5X4 | hit rate 0.35% among 360,000;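 active = inhibition above the mean of all tested compounds plus 3 SD, cut at about 70% in these data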;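 note: 0% = DMSO with NR2E3 transfected cells and 100% = cells lacking NR2E3 construct; higher means lower luciferase signal from less NR2E3 corepressor binding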
Target sequence (Q9Y5X4 whole entry, looked up, the tested form may be a part): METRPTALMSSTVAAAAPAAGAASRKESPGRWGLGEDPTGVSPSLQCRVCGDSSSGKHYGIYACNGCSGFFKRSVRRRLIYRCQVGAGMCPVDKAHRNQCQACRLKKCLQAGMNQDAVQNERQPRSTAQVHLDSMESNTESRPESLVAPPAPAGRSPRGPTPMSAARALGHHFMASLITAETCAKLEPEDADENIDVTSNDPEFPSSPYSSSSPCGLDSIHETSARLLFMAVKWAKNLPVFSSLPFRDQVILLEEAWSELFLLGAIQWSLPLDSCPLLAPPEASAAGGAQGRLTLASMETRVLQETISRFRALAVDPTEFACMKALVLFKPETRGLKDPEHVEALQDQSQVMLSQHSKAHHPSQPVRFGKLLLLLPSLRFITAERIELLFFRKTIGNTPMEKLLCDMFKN
TROY NFkB inh: blocks TROY-dependent signaling in reporter cells. Q293 LMP1-TROYcd NF-kB luciferase reporter, 4 h. inhibition, % at 10 µM. hit rate 0.98% among 360,000. AID 1347056;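 active = compounds whose plate-normalised and pattern-corrected inhibition of the luciferase reporter signal at the single screening dose is 50% or more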
EBV LMP1 NFkB: reduces LMP1-driven NF-kappaB luciferase signal; LMP1-induced NF-kappaB luciferase reporter cells, luminescence; inhibition, % at 12.5 µM; hit rate 0.69% among 350,000; AID 504558; in the data active = inhibition above about 41%;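 note: 0% = neutral control wells and 100% = reference inhibitor control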
HIF act: HIF pathway transcriptional activation | activation, % at 7.5 µM (by protocol) | U2OS HRE-luciferase reporter, luminescence; normalized: DMSO 0%, desferrioxamine 100% | hit rate 0.32% among 300,000;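 active = mean activation of at least 10% of the iron chelator positive control signal, with at least half of replicates also reaching 10%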
NR2E3 ag-2: activates human photoreceptor nuclear receptor NR2E3 | Q9Y5X4 | GST-NR2E3/biotin-RetCOR TR-FRET, 1536-well | inhibition of corepressor binding, % at 4.78 µM | hit rate 0.12% among 320,000 | AID 2300;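 active = percent inhibition above the cutoff of mean plus 3 SD of all tested compounds, set per screening campaign, cut at about 20% in these data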;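 note: 0% = DMSO wells and 100% = biotin wells as full block of FRET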
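System: GST-NR2E3 and biotin-RetCOR proteins; probe or stimulus: 7 nM biotin-RetCOR; doses: compound at 4.8 µM, single dose; schedule: Compound–protein incubation for 5 h at 4 °C; detection: time-resolved FRET; read-out: percent inhibition; controls: biotin wells as high control, 0.6% DMSO wells as low control; format: 1536-well plates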
Active calls of the source: *. The list is not random: actives were taken first. Their share in the collection is about 2%.

Results for CCc1nn2cc(C(=O)c3cc(Cl)ccc3O)cnc2c1-c1ccc(F)cc1 ?
NR2E3 ag-1: -13; TROY NFkB inh: 65*; EBV LMP1 NFkB: -1; HIF act: 0; NR2E3 ag-2: -2

Results for CCc1ccc2[nH]c(=O)c(CN(CCCN3CCOCC3)C(=O)Nc3ccc(Cl)cc3)cc2c1 ?
NR2E3 ag-1: 1; TROY NFkB inh: -18; EBV LMP1 NFkB: 9; HIF act: 0; NR2E3 ag-2: 2

How did C[C@H](CO)N1C[C@H](C)[C@H](CN(C)C(=O)Nc2cccc(Oc3ccccn3)c2)OCc2cnnn2CCCC1=O do in these assays?
NR2E3 ag-1: -16; TROY NFkB inh: -12; EBV LMP1 NFkB: 4

Results for CNC(=O)c1ccc(S(=O)(=O)c2ccc(Cl)cc2)c(NC(C)=O)c1 ?
NR2E3 ag-1: -1; TROY NFkB inh: 21; EBV LMP1 NFkB: 10; HIF act: -1; NR2E3 ag-2: -1

What do the screens show for `Cc1ccc(/C=N/NC(=O)CSc2nc3ccccc3[nH]2)o1`?
NR2E3 ag-1: -46; TROY NFkB inh: -9; EBV LMP1 NFkB: -9; HIF act: -11; NR2E3 ag-2: -1

How did COCCCNC(=S)N1CCN(c2nc(-c3ccccc3)cs2)CC1 do in these assays?
NR2E3 ag-1: -1; TROY NFkB inh: 3; EBV LMP1 NFkB: 10; HIF act: 0; NR2E3 ag-2: 3

Results for COc1ccc(CCN2CC(C(=O)NCCc3cnn(C)c3)CCC2=O)cc1 (configuration not stated) ?
NR2E3 ag-1: 16; TROY NFkB inh: 4; EBV LMP1 NFkB: -2; HIF act: 0; NR2E3 ag-2: 3

Results for CCCCCOc1ccc(CN2CCOCC2)cc1Cl ?
NR2E3 ag-1: -85; TROY NFkB inh: 16; EBV LMP1 NFkB: -85; HIF act: 4; NR2E3 ag-2: 5

How did C/C(=N\NC(=O)c1ccc(Cl)c(Cl)c1)c1ccccn1 do in these assays?
NR2E3 ag-1: -17; TROY NFkB inh: -51; EBV LMP1 NFkB: 73*; HIF act: -1

How did CCCCCCNC(=O)CC(c1ccccc1)c1cc(Br)ccc1O (configuration not stated) do in these assays?
NR2E3 ag-1: 5; TROY NFkB inh: 55*; EBV LMP1 NFkB: 6; HIF act: 0; NR2E3 ag-2: 3

What do the screens show for `O=C1C(=C(c2ccccc2)N2CCOCC2)Cc2ccccc21`?
NR2E3 ag-1: 43; TROY NFkB inh: 34; EBV LMP1 NFkB: 64*

Results for Cn1c(-c2ccccc2)cnc1SCC(=O)N1CCCCC1 ?
NR2E3 ag-1: -132; TROY NFkB inh: 61*; EBV LMP1 NFkB: 66*; HIF act: -3; NR2E3 ag-2: -2

Results for O=C(Nc1cc(Cl)ccc1N1CCOCC1)c1ccc(=O)[nH]c1 ?
NR2E3 ag-1: -5; TROY NFkB inh: 8; EBV LMP1 NFkB: 0

How did O=C1OC(c2ccccc2)(c2cc(Br)ccc2O)c2ccccc21 (configuration not stated) do in these assays?
NR2E3 ag-1: 30; TROY NFkB inh: 74*; EBV LMP1 NFkB: -2

Results for Brc1cccc(CSc2nnc(-c3ccncc3)o2)c1 ?
NR2E3 ag-1: -45; TROY NFkB inh: 24; EBV LMP1 NFkB: 71*; NR2E3 ag-2: 1

What do the screens show for `COC(=O)c1ccc(CNC(=O)COC(=O)c2cc(Cl)nc(Cl)c2)cc1`?
NR2E3 ag-1: -24; TROY NFkB inh: 14; EBV LMP1 NFkB: -6; HIF act: 0; NR2E3 ag-2: -3

How did CN1CCN(c2ccc3sc(-n4ccc5ccccc54)nc3c2)CC1 do in these assays?
NR2E3 ag-1: -27; TROY NFkB inh: 80*; EBV LMP1 NFkB: 9

Results for CC1CN(S(=O)(=O)c2ccc(C(=O)N3CCc4ccccc43)cc2)CC(C)O1 (configuration not stated) ?
NR2E3 ag-1: -1; TROY NFkB inh: 9; EBV LMP1 NFkB: -13; NR2E3 ag-2: 0

Results for O=C(NCc1ccco1)/C(=C/c1ccc(C(F)(F)F)cc1)c1nc2ccccc2[nH]1 ?
NR2E3 ag-1: 10; TROY NFkB inh: 31; EBV LMP1 NFkB: 4; HIF act: 2; NR2E3 ag-2: 1

What do the screens show for `CCn1c([N+](=O)[O-])nc2c1c(=O)[nH]c(=O)n2C`?
NR2E3 ag-1: -4; TROY NFkB inh: -4; EBV LMP1 NFkB: -7; HIF act: 5
